# Measurements as given in ChEMBL document CHEMBL1828575, “Design, synthesis and antiproliferative activities of biarylolefins based on polyhydroxylated and carbohydrate scaffolds” (Eur J Med Chem, 2011).
# Assays:
# Assay type in all cases: functional
# DU-145 = test: Cytotoxicity against human DU145 cells assessed as cellular growth at 10 uM after 48 hrs by SRB assay
# Summary of the method: (§1)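 NCI60 single-dose screen of cells in RPMI 1640 with 5% FBS and 2 mM L-glutamine, preincubated 24 h at 37 °C, 5% CO₂. Cells were then exposed 48 h to compound added from DMSO stock. TCA-fixed, stained with 0.4% SRB in 1% acetic acid, dye solubilised in 10 mM Tris base and read at 515 nm. Growth is given as percent of untreated control.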
# ACHN = test: Antitumor activity against human ACHN cells after 48 hrs by SRB assay
# Summary of the method: (§2)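 NCI60 panel in RPMI 1640 with 5% FBS and 2 mM L-glutamine. Cells were plated at 5000–40,000/well by doubling time, held 24 h, then time-zero plates were TCA-fixed. Five concentrations (10-fold or half-log dilutions of DMSO stocks) were applied for 48 h at 37 °C, 5% CO2. Cells were fixed with cold TCA (10% final adherent, 16% suspension) and stained with 0.4% SRB. Bound dye was dissolved in 10 mM Tris and read at 515 nm. GI50, TGI and LC50 were calculated per line.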
# MOLT-4 = test: Antitumor activity against human MOLT4 cells after 48 hrs by SRB assay; conditions: MOLT-4, 48 h; summary of the method: as §2
# A498 = test: Antitumor activity against human A498 cells after 48 hrs by SRB assay; conditions: A498, 48 h; summary of the method: as §2
# SK-OV-3 [1] = test: Cytotoxicity against human SKOV3 cells assessed as cellular growth at 10 uM after 48 hrs by SRB assay
# Summary of the method: (§3)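 NCI-60 panel lines grown in RPMI 1640 with 5% FBS and 2 mM L-glutamine. Plated at 5000–40,000 cells/well and preincubated 24 h at 37 °C, 5% CO₂, with time-zero plates fixed in TCA. Compounds, dissolved in DMSO and diluted in medium, were applied for 48 h. Cells were TCA-fixed (10% final for adherent, 16% for suspension) and stained with 0.4% SRB in 1% acetic acid. Dye was solubilised in 10 mM Tris base and read at 515 nm; growth was expressed as a percentage of untreated control.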
# SF-295 = test: Cytotoxicity against human SF295 cells assessed as cellular growth at 10 uM after 48 hrs by SRB assay; summary of the method: as §3
# U-251 [2] = test: Antitumor activity against human U251 cells after 48 hrs by SRB assay; conditions: U-251, 48 h
# Summary of the method: (§4)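 NCI60 panel cells grown in RPMI 1640 with 5% FBS and 2 mM L-glutamine, plated at 5000–40,000 cells/well and preincubated 24 h at 37 °C, 5% CO₂. Compound was added from DMSO at five concentrations, 10-fold or 1/2 log dilutions, then incubated 48 h.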
# U-251 [3] = test: Cytotoxicity against human U251 cells assessed as cellular growth at 10 uM after 48 hrs by SRB assay; summary of the method: as §3
# RPMI-8226 [4] = test: Cytotoxicity against human RPMI8226 cells assessed as cellular growth at 10 uM after 48 hrs by SRB assay; summary of the method: as §3
# MCF7 = test: Antitumor activity against human MCF7 cells after 48 hrs by SRB assay; conditions: MCF7, 48 h; summary of the method: as §2
# HOP-92 = test: Antitumor activity against human HOP92 cells after 48 hrs by SRB assay; conditions: HOP-92, 48 h; summary of the method: as §2
# HT-29 = test: Antiproliferative activity against human HT-29 cells after 48 hrs by SRB assay; conditions: HT-29, 48 h; summary of the method: as §2
# SK-MEL-2 = test: Antitumor activity against human SK-MEL-2 cells after 48 hrs by SRB assay; conditions: SK-MEL-2, 48 h; summary of the method: as §4
# UO-31 = test: Cytotoxicity against human UO31 cells assessed as cellular growth at 10 uM after 48 hrs by SRB assay; summary of the method: as §3
# A549 = test: Cytotoxicity against human A549 cells assessed as cellular growth at 10 uM after 48 hrs by SRB assay; summary of the method: as §1
# M14 = test: Cytotoxicity against human M14 cells assessed as cellular growth at 10 uM after 48 hrs by SRB assay; summary of the method: as §1
# SK-OV-3 [5] = test: Antitumor activity against human SKOV3 cells after 48 hrs by SRB assay; conditions: SK-OV-3, 48 h; summary of the method: as §4
# RPMI-8226 [6] = test: Antitumor activity against human RPMI8226 cells after 48 hrs by SRB assay; conditions: RPMI-8226, 48 h; summary of the method: as §2
# BT-549 = test: Antitumor activity against human BT549 cells after 48 hrs by SRB assay; conditions: BT-549, 48 h
# Summary of the method: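 NCI60 screen: cells grown in RPMI 1640 with 5% FBS and 2 mM L-glutamine, plated at 5000–40,000 cells/well by doubling time, preincubated 24 h at 37 °C with 5% CO2. Compounds were diluted from DMSO stocks and given for 48 h, at five concentrations for dose response. A time-zero plate was TCA-fixed. Cells were TCA-fixed, stained with 0.4% SRB and read at 515 nm, with growth expressed relative to untreated controls.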
# OVCAR-4 = test: Antitumor activity against human OVCAR4 cells after 48 hrs by SRB assay; conditions: OVCAR-4, 48 h; summary of the method: as §2
# OVCAR-3 = test: Cytotoxicity against human OVCAR3 cells assessed as cellular growth at 10 uM after 48 hrs by SRB assay; summary of the method: as §3
# [7] = read-out: LC50 (the source's name)
# [8] = read-out: pLC50 (the source's name) (converted)
structure (smiles),measurement,setting,value
COc1ccc(/C(=C2/O[C@@H]([C@H]3COC(C)(C)O3)[C@H]3OC(C)(C)O[C@@H]23)c2cc(OC)c(OC)c(OC)c2)cc1O,Activity,DU-145,34.8%
same,GI50,ACHN; read-out: GI50,9.31 µM
same,CC50,ACHN; [7],> 100 µM
same,TGI,ACHN; read-out: TGI,> 100 µM
same,GI50,ACHN; read-out: pGI50 (converted),9.33 µM
same,CC50,ACHN; [8],> 100 µM
same,TGI,ACHN; read-out: pTGI,> 100 µM
same,LC50 (concentration killing 50% of cells),MOLT-4,> 100 µM
same,GI50,MOLT-4; read-out: GI50,6.93 µM
same,TGI,MOLT-4; read-out: TGI,> 100 µM
same,GI50,MOLT-4; read-out: pGI50 (converted),6.92 µM
same,CC50,MOLT-4; [8],> 100 µM
same,TGI,MOLT-4; read-out: pTGI,> 100 µM
same,GI50,A498; read-out: GI50,3.57 µM
same,CC50,A498; [7],> 100 µM
same,TGI,A498; read-out: TGI,> 100 µM
same,GI50,A498; read-out: pGI50 (converted),35.5 µM
same,CC50,A498; [8],> 100 µM
same,TGI,A498; read-out: pTGI (converted),> 100 µM
same,Activity,SK-OV-3 [1],36.02%
same,Activity,SF-295,85.23%
same,GI50,U-251 [2],3.84 µM
same,TGI,U-251 [2],48.2 µM
same,CC50,U-251 [2]; [7],> 100 µM
same,Activity,U-251 [3],46.2%
same,Activity,RPMI-8226 [4],63.56%
same,GI50,MCF7; read-out: GI50,3.76 µM
same,CC50,MCF7; [7],> 100 µM
same,TGI,MCF7; read-out: TGI,> 100 µM
same,GI50,MCF7; read-out: pGI50 (converted),3.8 µM
same,CC50,MCF7; [8],> 100 µM
same,TGI,MCF7; read-out: pTGI (converted),> 100 µM
same,GI50,HOP-92,5.45 µM
same,TGI,HOP-92,31.8 µM
same,CC50,HOP-92; [7],> 100 µM
same,LC50 (50% net cell kill),HT-29,> 100 µM
same,GI50,HT-29; read-out: GI50,3.99 µM
same,TGI,HT-29; read-out: TGI,> 100 µM
same,GI50,HT-29; read-out: pGI50 (converted),3.98 µM
same,CC50,HT-29; [8],> 100 µM
same,TGI,HT-29; read-out: pTGI (converted),> 100 µM
same,GI50,SK-MEL-2,57.9 µM
same,TGI,SK-MEL-2,> 100 µM
same,CC50,SK-MEL-2; [7],> 100 µM
same,Activity,UO-31,49.1%
same,Activity,A549,84.24%
same,Activity,M14,7.95%
same,GI50,SK-OV-3 [5]; read-out: GI50,4.11 µM
same,CC50,SK-OV-3 [5]; [7],> 100 µM
same,TGI,SK-OV-3 [5]; read-out: TGI,3.85 µM
same,GI50,SK-OV-3 [5]; read-out: pGI50 (converted),4.68 µM
same,CC50,SK-OV-3 [5]; [8],> 100 µM
same,TGI,SK-OV-3 [5]; read-out: pTGI (converted),18.6 µM
same,LC50 (concentration killing 50% of starting cells),RPMI-8226 [6],> 100 µM
same,GI50,RPMI-8226 [6]; read-out: GI50,4.63 µM
same,TGI,RPMI-8226 [6]; read-out: TGI,> 100 µM
same,GI50,RPMI-8226 [6]; read-out: pGI50 (converted),4.68 µM
same,CC50,RPMI-8226 [6]; [8],> 100 µM
same,TGI,RPMI-8226 [6]; read-out: pTGI (converted),> 100 µM
same,GI50,BT-549; read-out: GI50,5.39 µM
same,CC50,BT-549; [7],> 100 µM
same,TGI,BT-549; read-out: TGI,> 100 µM
same,GI50,BT-549; read-out: pGI50 (converted),5.37 µM
same,CC50,BT-549; [8],> 100 µM
same,TGI,BT-549; read-out: pTGI (converted),> 100 µM
same,CC50,OVCAR-4; [7],> 100 µM
same,GI50,OVCAR-4; read-out: pGI50 (converted),9.12 µM
same,CC50,OVCAR-4; [8],> 100 µM
same,TGI,OVCAR-4; read-out: pTGI (converted),> 100 µM
same,Activity,OVCAR-3,48%
